# In ChEMBL document CHEMBL1155297, “Synthesis, antimicrobial and antioxidant activities of substituted pyrazoles, isoxazoles, pyrimidine and thioxopyrimidine derivatives” (2009):
# Key:
# Assay type in all cases: functional
# Proteus vulgaris [1] = assay: Antibacterial activity against Proteus vulgaris NCIM 2027 at 100 ug/disk after 24 hrs by agar disk diffusion method; conditions: NCIM 2027, 24 h, read-out: IZ
# How it was run: (§1)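 Agar disc diffusion on nutrient agar plates pre-inoculated with each bacterium. Sterile 6 mm filter-paper discs were moistened with compound in DMSO at the stated per-disc amount. Plates were incubated at 37 °C, and the growth-inhibition zone diameter was read after 24 h. Each determination was run in triplicate, and the mean of three independent readings is reported.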
# Staphylococcus aureus [2] = assay: Antibacterial activity against Staphylococcus aureus NCIM 5021 at 100 ug/disk after 24 hrs by agar disk diffusion method; conditions: NCIM 5021, 24 h, read-out: IZ; how it was run: as §1
# [3] = Antioxidant activity assessed as nitric oxide production at 100 uM after 120 mins by Griess reagent method
# How it was run: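 Nitric oxide assay with Griess read-out. At intervals, 0.5 ml of incubation solution was mixed with 0.5 ml Griess reagent (1% sulfanilamide, 0.1% N-naphthylethylenediamine dihydrochloride, 2% o-phosphoric acid in water). The control received an equal amount of solvent and was handled identically.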
# Aspergillus niger [4] = assay: Antifungal activity against Aspergillus niger NCIM 596 at 100 ug/disk after 48 hrs by agar disk diffusion method; conditions: NCIM 596, 48 h, read-out: IZ
# How it was run: (§2)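 Fungal disc diffusion on nutrient agar plates pre-inoculated with each fungus. 6 mm sterile paper discs carried the compound in DMSO at the stated amount per disc. Plates were held at 37 °C, and inhibition-zone diameter was measured after 48 h. Values are the mean of three independent triplicate readings.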
# Fusarium solani [5] = assay: Antifungal activity against Fusarium solani NCIM 1330 at 200 ug/disk after 48 hrs by agar disk diffusion method; conditions: NCIM 1330, 48 h, read-out: IZ; how it was run: as §2
# Klebsiella pneumoniae [6] = assay: Antibacterial activity against Klebsiella pneumoniae NCIM 2957 at 200 ug/disk after 24 hrs by agar disk diffusion method; conditions: NCIM 2957, 24 h, read-out: IZ; how it was run: as §1
# [7] = test system: Radical scavenging activity; assay: Antioxidant activity assessed as DPPH free radical scavenging activity at 100 uM after 20 mins
# How it was run: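 DPPH scavenging: compound solutions were added to DPPH in dioxane/ethanol and kept at ambient temperature for 20 min. Absorbance was read at 517 nm. The test–control difference was expressed as percent DPPH radical scavenging.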
# Proteus vulgaris [8] = assay: Antibacterial activity against Proteus vulgaris NCIM 2027 at 200 ug/disk after 24 hrs by agar disk diffusion method; conditions: NCIM 2027, 24 h, read-out: IZ; how it was run: as §1
# Bacillus subtilis [9] = assay: Antibacterial activity against Bacillus subtilis NCIM 2063 at 100 ug/disk after 24 hrs by agar disk diffusion method; conditions: NCIM 2063, 24 h, read-out: IZ; how it was run: as §1
# Curvularia lunata [10] = assay: Antifungal activity against Curvularia lunata NCIM 716 at 200 ug/disk after 48 hrs by agar disk diffusion method; conditions: NCIM 716, 48 h, read-out: IZ; how it was run: as §2
# Klebsiella pneumoniae [11] = assay: Antibacterial activity against Klebsiella pneumoniae NCIM 2957 at 100 ug/disk after 24 hrs by agar disk diffusion method; conditions: NCIM 2957, 24 h, read-out: IZ; how it was run: as §1
# Fusarium solani [12] = assay: Antifungal activity against Fusarium solani NCIM 1330 at 100 ug/disk after 48 hrs by agar disk diffusion method; conditions: NCIM 1330, 48 h, read-out: IZ; how it was run: as §2
# Bacillus subtilis [13] = assay: Antibacterial activity against Bacillus subtilis NCIM 2063 at 200 ug/disk after 24 hrs by agar disk diffusion method; conditions: NCIM 2063, 24 h, read-out: IZ; how it was run: as §1
# Curvularia lunata [14] = assay: Antifungal activity against Curvularia lunata NCIM 716 at 100 ug/disk after 48 hrs by agar disk diffusion method; conditions: NCIM 716, 48 h, read-out: IZ; how it was run: as §2
# Staphylococcus aureus [15] = assay: Antibacterial activity against Staphylococcus aureus NCIM 5021 at 200 ug/disk after 24 hrs by agar disk diffusion method; conditions: NCIM 5021, 24 h, read-out: IZ; how it was run: as §1
# Aspergillus niger [16] = assay: Antifungal activity against Aspergillus niger NCIM 596 at 200 ug/disk after 48 hrs by agar disk diffusion method; conditions: NCIM 596, 48 h, read-out: IZ; how it was run: as §2
Compound,zone of inhibition at 100 µg/disc (Proteus vulgaris [1]) [mm],zone of inhibition at 100 µg/disc (Staphylococcus aureus [2]) [mm],inhibition [3] [%],zone of inhibition at 100 µg/disc (Aspergillus niger [4]) [mm],zone of inhibition at 200 µg/disc (Fusarium solani [5]) [mm],zone of inhibition at 200 µg/disc (Klebsiella pneumoniae [6]) [mm],inhibition [7] [%],zone of inhibition at 200 µg/disc (Proteus vulgaris [8]) [mm],zone of inhibition at 100 µg/disc (Bacillus subtilis [9]) [mm],zone of inhibition at 200 µg/disc (Curvularia lunata [10]) [mm],zone of inhibition at 100 µg/disc (Klebsiella pneumoniae [11]) [mm],zone of inhibition at 100 µg/disc (Fusarium solani [12]) [mm],zone of inhibition at 200 µg/disc (Bacillus subtilis [13]) [mm],zone of inhibition at 100 µg/disc (Curvularia lunata [14]) [mm],zone of inhibition at 200 µg/disc (Staphylococcus aureus [15]) [mm],zone of inhibition at 200 µg/disc (Aspergillus niger [16]) [mm]
Cc1ccc(C(=O)CC(C(=O)c2ccc(C)cc2)C2C(N)=NC(=S)N=C2N)cc1 (stereo unspecified),16,20,29.4,14,19,20,32.3,18,21,18,18,15,24,15,21,16
N=C1ON=C(N)C1C(CC(=O)c1ccccc1)C(=O)c1ccccc1 (stereo unspecified),21,23,43.5,27,31,25,42.3,24,24,32,23,30,27,30,26,29
CN1C(=N)C(C(CS(=O)(=O)c2ccc(Cl)cc2)S(=O)(=O)c2ccc(Cl)cc2)C(=N)N(C)C1=O (stereo unspecified),11,16,30.2,15,19,14,31.6,13,15,21,12,16,17,17,18,17
NC1=NC(=O)N=C(N)C1C(CC(=O)c1ccccc1)C(=O)c1ccccc1 (stereo unspecified),12,11,26.8,14,16,12,24.7,14,16,20,11,13,15,16,14,17
NC1=NN=C(N)C1C(CS(=O)(=O)c1ccccc1)S(=O)(=O)c1ccccc1 (stereo unspecified),24,30,60,31,37,30,58.5,25,31,36,28,34,33,33,32,34
NC1=NC(=O)N=C(N)C1C(CS(=O)(=O)c1ccc(Cl)cc1)S(=O)(=O)c1ccc(Cl)cc1 (stereo unspecified),17,22,35.9,16,20,20,35.8,19,23,23,18,17,25,19,24,19
